Data as given in ChEMBL document CHEMBL1166003, “Triterpene glycosides from Curculigo orchioides and their cytotoxic activity” (J Nat Prod, 2010).
Blank lines part the entries; values can stand above or below the compound they belong to. Active and inactive are the calls of the source. No cut-off for these calls is given here.

Key:
HL-60 [1] = assay: Cytotoxicity against human HL60 cells after 72 hrs by MTT assay; assay type: functional, cell-based; conditions: HL-60, 72 h
Summary of the method: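 HL-60 (JCRB 0085) kept in RPMI 1640 with 10% heat-inactivated FBS, penicillin/streptomycin, 37 °C, 5% CO2. Seeded at 4 × 10^4 cells/mL, preincubated 24 h, then dosed from EtOH-H2O (1:1) to final 0.01-20 µg/mL; vehicle-only controls. After 72 h, modified MTT read-out: MTT 4 h, centrifugation, formazan dissolved in DMSO, A550. Triplicate; IC50 taken as 50% reduction of viable cells.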

DMS-273 = assay: Growth inhibition of human DMS273 cells after 48 hrs by SRB assay; assay type: functional; conditions: DMS-273, 48 h
Summary of the method: (§1)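 Part of a 39-line human cancer cell panel, run by a modified NCI method. Cells were plated at suitable density in RPMI 1640 with 5% FBS and left to attach overnight before compound addition. Read-out was GI50.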

[2] = Growth inhibition of human HBC5 cells after 48 hrs by SRB assay; assay type: functional; conditions: HBC5, 48 h; summary of the method: as §1
OVCAR-4 = assay: Growth inhibition of human OVCAR4 cells after 48 hrs by SRB assay; assay type: functional; conditions: OVCAR-4, 48 h; summary of the method: as §1
U-251 = assay: Growth inhibition of human U251 cells after 48 hrs by SRB assay; assay type: functional; conditions: U-251, 48 h; summary of the method: as §1
A549 = assay: Growth inhibition of human A549 cells after 48 hrs by SRB assay; assay type: functional; conditions: A549, 48 h; summary of the method: as §1
MCF7 = assay: Growth inhibition of human MCF7 cells after 48 hrs by SRB assay; assay type: functional; conditions: MCF7, 48 h; summary of the method: as §1
[3] = Growth inhibition of human HBC4 cells after 48 hrs by SRB assay; assay type: functional; conditions: HBC4, 48 h; summary of the method: as §1
MKN-45 = assay: Growth inhibition of human MKN45 cells after 48 hrs by SRB assay; assay type: functional; conditions: MKN-45, 48 h; summary of the method: as §1
HCC 2998 = assay: Growth inhibition of human HCC2998 cells after 48 hrs by SRB assay; assay type: functional; conditions: HCC 2998, 48 h; summary of the method: as §1
PC-3 = assay: Growth inhibition of human PC3 cells after 48 hrs by SRB assay; assay type: functional; conditions: PC-3, 48 h; summary of the method: as §1
MKN-7 = assay: Growth inhibition of human MKN7 cells after 48 hrs by SRB assay; assay type: functional; conditions: MKN-7, 48 h; summary of the method: as §1
SF-295 = assay: Growth inhibition of human SF295 cells after 48 hrs by SRB assay; assay type: functional; conditions: SF-295, 48 h; summary of the method: as §1
St-4 = assay: Growth inhibition of human St-4 cells after 48 hrs by SRB assay; assay type: functional; conditions: St-4, 48 h; summary of the method: as §1
NCI-H460 = assay: Growth inhibition of human NCI-H460 cells after 48 hrs by SRB assay; assay type: functional; conditions: NCI-H460, 48 h; summary of the method: as §1
NCI-H23 = assay: Growth inhibition of human NCI-H23 cells after 48 hrs by SRB assay; assay type: functional; conditions: NCI-H23, 48 h; summary of the method: as §1
MDA-MB-231 = assay: Growth inhibition of human MDA-MB-231 cells after 48 hrs by SRB assay; assay type: functional; conditions: MDA-MB-231, 48 h; summary of the method: as §1
LOX IMVI = assay: Growth inhibition of human LOXIMVI cells after 48 hrs by SRB assay; assay type: functional; summary of the method: as §1
KM12 = assay: Growth inhibition of human KM12 cells after 48 hrs by SRB assay; assay type: functional; conditions: KM12, 48 h; summary of the method: as §1
[4] = Growth inhibition of human MKN1 cells after 48 hrs by SRB assay; assay type: functional; conditions: MKN-1, 48 h; summary of the method: as §1
NCI-H522 = assay: Growth inhibition of human NCI-H522 cells after 48 hrs by SRB assay; assay type: functional; conditions: NCI-H522, 48 h; summary of the method: as §1
[5] = Growth inhibition of human RXF631L cells after 48 hrs by SRB assay; assay type: functional; conditions: RXF 631, 48 h; summary of the method: as §1
HCT-116 = assay: Growth inhibition of human HCT116 cells after 48 hrs by SRB assay; assay type: functional; conditions: HCT-116, 48 h; summary of the method: as §1
HCT-15 = assay: Growth inhibition of human HCT15 cells after 48 hrs by SRB assay; assay type: functional; conditions: HCT-15, 48 h; summary of the method: as §1
SNB-78 = assay: Growth inhibition of human SNB78 cells after 48 hrs by SRB assay; assay type: functional; conditions: SNB-78, 48 h; summary of the method: as §1
MKN-28 = assay: Growth inhibition of human MKN28 cells after 48 hrs by SRB assay; assay type: functional; conditions: MKN-28, 48 h; summary of the method: as §1
SF-268 = assay: Growth inhibition of human SF268 cells after 48 hrs by SRB assay; assay type: functional; conditions: SF-268, 48 h; summary of the method: as §1
SK-OV-3 = assay: Growth inhibition of human SKOV3 cells after 48 hrs by SRB assay; assay type: functional; conditions: SK-OV-3, 48 h; summary of the method: as §1
DMS-114 = assay: Growth inhibition of human DMS114 cells after 48 hrs by SRB assay; assay type: functional; conditions: DMS-114, 48 h; summary of the method: as §1
OVCAR-3 = assay: Growth inhibition of human OVCAR-3 cells after 48 hrs by SRB assay; assay type: functional; conditions: OVCAR-3, 48 h; summary of the method: as §1
OVCAR-8 = assay: Growth inhibition of human OVCAR8 cells after 48 hrs by SRB assay; assay type: functional; conditions: OVCAR-8, 48 h; summary of the method: as §1
HT-29 = assay: Growth inhibition of human HT-29 cells after 48 hrs by SRB assay; assay type: functional; conditions: HT-29, 48 h; summary of the method: as §1
MKN-74 = assay: Growth inhibition of human MKN74 cells after 48 hrs by SRB assay; assay type: functional; conditions: MKN-74, 48 h; summary of the method: as §1
ACHN = assay: Growth inhibition of human ACHN cells after 48 hrs by SRB assay; assay type: functional; summary of the method: as §1
[6] = Growth inhibition of human BSY1 cells after 48 hrs by SRB assay; assay type: functional; conditions: BSY-1, 48 h; summary of the method: as §1
DU-145 = assay: Growth inhibition of human DU145 cells after 48 hrs by SRB assay; assay type: functional; conditions: DU-145, 48 h; summary of the method: as §1
NCI-H226 = assay: Growth inhibition of human NCI-H226 cells after 48 hrs by SRB assay; assay type: functional; conditions: NCI-H226, 48 h; summary of the method: as §1
SNB-75 = assay: Growth inhibition of human SNB75 cells after 48 hrs by SRB assay; assay type: functional; conditions: SNB-75, 48 h; summary of the method: as §1
OVCAR-5 = assay: Growth inhibition of human OVCAR5 cells after 48 hrs by SRB assay; assay type: functional; conditions: OVCAR-5, 48 h; summary of the method: as §1
SF-539 = assay: Growth inhibition of human SF539 cells after 48 hrs by SRB assay; assay type: functional; conditions: SF-539, 48 h; summary of the method: as §1
HL-60 [7] = assay: Cytotoxicity against human HL60 cells at 20 uM after 72 hrs by MTT assay; assay type: functional, cell-based

SMILES: CC(C)C(=O)CC[C@@H](C)[C@H]1[C@@H](O)C[C@@]2(C)[C@@H]3CC[C@H]4C(C)(C)[C@@H](O[C@@H]5O[C@H](CO)[C@@H](O)[C@H](O)[C@H]5O)CC[C@@]45C[C@@]35C[C@H](O)[C@]12C
IC50 (HL-60 [1]): 9000 nM

GI50 (OVCAR-4): 2400 nM
GI50 (U-251): 2190 nM
GI50 (A549): 2690 nM
GI50 (MCF7): 3800 nM
GI50 (MKN-45): 64600 nM
GI50 (HCC 2998): 16600 nM
GI50 (PC-3): 14800 nM
GI50 (MKN-7): 1910 nM
GI50 (NCI-H460): 2240 nM
GI50 (NCI-H23): 3090 nM
GI50 (MDA-MB-231): 2000 nM
GI50 (NCI-H522): 2880 nM
GI50 (HCT-116): 2400 nM
GI50 (HCT-15): 3470 nM
GI50 (MKN-28): 2040 nM
GI50 (SK-OV-3): 4790 nM
GI50 (OVCAR-3): 3240 nM
GI50 (OVCAR-8): 1550 nM
GI50 (HT-29): 3310 nM
GI50 (MKN-74): 2190 nM
GI50 (ACHN): 2000 nM
GI50 (DU-145): 2090 nM
GI50 (NCI-H226): 2750 nM
GI50 (OVCAR-5): 4790 nM
SMILES: CC(C)C(=O)CC[C@@H](C)[C@H]1[C@@H](O)C[C@@]2(C)[C@@H]3CC[C@H]4C(C)(C)[C@@H](O)CC[C@@]45C[C@@]35C[C@H](O)[C@]12C
GI50 (DMS-273): 2090 nM
GI50 [2]: 2880 nM
IC50 (HL-60 [1]): 1800 nM
GI50 [3]: 3160 nM
GI50 (SF-295): 2090 nM
GI50 (St-4): 2750 nM
GI50 (LOX IMVI): 1550 nM
GI50 (KM12): 6170 nM
GI50 [4]: 2570 nM
GI50 [5]: 1780 nM
GI50 (SNB-78): 5010 nM
GI50 (SF-268): 1380 nM
GI50 (DMS-114): 1780 nM
GI50 [6]: 1950 nM
GI50 (SNB-75): 3800 nM
GI50 (SF-539): 2140 nM

SMILES: CC(C)C(=O)CC[C@@H](C)[C@H]1[C@@H](O)C[C@@]2(C)[C@@H]3CC[C@H]4C(C)(C)[C@@H](O[C@@H]5O[C@H](CO[C@@H]6O[C@H](CO)[C@@H](O)[C@H](O)[C@H]6O)[C@@H](O)[C@H](O)[C@H]5O)CC[C@@]45C[C@@]35C[C@H](O)[C@]12C
inhibition (HL-60 [7]): inactive

SMILES: CC(C)C(=O)CC[C@@H](C)[C@H]1[C@@H](O)C[C@@]2(C)[C@@H]3CC[C@H]4C(C)(C)[C@@H](O[C@@H]5O[C@H](CO)[C@@H](O)[C@H](O)[C@H]5O[C@@H]5O[C@H](CO)[C@@H](O)[C@H](O[C@@H]6O[C@H](CO)[C@@H](O)[C@H](O)[C@H]6O)[C@H]5O)CC[C@@]45C[C@@]35C[C@H](O)[C@]12C
inhibition (HL-60 [7]): inactive

SMILES: CC(C)C(=O)CC[C@@H](C)[C@H]1[C@@H](O)C[C@@]2(C)[C@@H]3CC[C@H]4C(C)(C)[C@@H](O[C@@H]5O[C@H](CO)[C@@H](O)[C@H](O)[C@H]5O[C@@H]5O[C@@H](C)[C@H](O)[C@@H](O[C@@H]6O[C@H](CO)[C@@H](O)[C@H](O)[C@H]6O)[C@H]5O)CC[C@@]45C[C@@]35C[C@H](O)[C@]12C
inhibition (HL-60 [7]): inactive

SMILES: CC(C)C(=O)CC[C@@H](C)[C@H]1[C@@H](O)C[C@@]2(C)[C@@H]3CC[C@H]4C(C)(C)[C@@H](O[C@@H]5O[C@H](CO)[C@@H](O)[C@H](O)[C@H]5O[C@@H]5O[C@@H](C)[C@H](O)[C@@H](O)[C@H]5O)CC[C@@]45C[C@@]35C[C@H](O)[C@]12C
inhibition (HL-60 [7]): inactive

SMILES: CC(C)C(=O)CC[C@@H](C)[C@H]1[C@@H](O)C[C@@]2(C)[C@@H]3CC[C@H]4C(C)(C)[C@@H](O[C@@H]5O[C@H](CO)[C@@H](O)[C@H](O)[C@H]5O[C@@H]5O[C@H](CO)[C@@H](O)[C@H](O)[C@H]5O)CC[C@@]45C[C@@]35C[C@H](O)[C@]12C
inhibition (HL-60 [7]): inactive
